# Assay outcomes deposited in PubChem BioAssay by The Scripps Research Institute Molecular Screening Center.
# Most compounds without a hit are left out; they make up all but 2.7% or so of the library.
# PAFAH1B2 inh = PAFAH1B2 (human) inhibition; P68402; recombinant PAFAH1B2, FP-rhodamine activity probe, fluorescence polarization; inhibition, % at 3.39 µM; 1.2% of 340,000 active; AID 492953;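 active means inhibition above the mean of all tested compounds plus 3 SD, cut at about 24% in these data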
# PAFAH1B3 inh = inhibitors of human PAFAH1B3; recombinant PAFAH1B3, FP-rhodamine probe, fluorescence polarization; Q15102; 0.28% of 340,000 active; AID 492972; inhibition, % at 3.39 µM;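 active means inhibition above the screen-wide average of all tested compounds plus 3 SD, cut at about 25% in these data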
# Target sequence (Q15102 whole entry, looked up): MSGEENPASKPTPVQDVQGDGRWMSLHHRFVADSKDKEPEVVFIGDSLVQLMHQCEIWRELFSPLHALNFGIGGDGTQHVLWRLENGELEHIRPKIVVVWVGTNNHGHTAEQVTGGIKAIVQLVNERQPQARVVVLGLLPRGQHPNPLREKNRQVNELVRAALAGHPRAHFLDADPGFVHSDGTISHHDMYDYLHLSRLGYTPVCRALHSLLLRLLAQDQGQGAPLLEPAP
# pPAFAH inh = inhibitors of human plasma PAF acetylhydrolase (pPAFAH). Q13093. AID 463082. inhibition, % at 3.39 µM. recombinant pPAFAH, FP-rhodamine probe fluorescence polarization. 1.5% of 330,000 active;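 active means inhibition above the mean inhibition across the screen plus 3 SD, cut at about 25% in these data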;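 further: inhibitors block binding of the rhodamine activity-based probe so polarization drops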
# ARFGAP1 inh = inhibitors of rat ARFGAP1. Q62848. Arfgap1-stimulated ARF1 GTP hydrolysis, GDP FP detection. inhibition, % at 16.5 µM. 0.26% of 360,000 active. AID 651572;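 active means inhibition above a per-plate limit, mean inhibition of low control wells plus 3 SD, cut at about 25% in these data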
# Target sequence (Q62848 1-136 limits assumed): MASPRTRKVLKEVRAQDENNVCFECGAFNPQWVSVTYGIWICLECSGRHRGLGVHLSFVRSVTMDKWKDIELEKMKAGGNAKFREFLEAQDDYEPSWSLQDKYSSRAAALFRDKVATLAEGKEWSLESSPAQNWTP
#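 Material: rat Arfgap1 GAP domain (His6, aa 1-136), purified enzyme. Also added: human ARF1(Δ1-17)-GTP substrate. Compound dosing: 16.5 µM single point, 1.26% DMSO. Timing: enzyme reaction 120 min at 25 °C after 20 min preincubation. Signal: GDP detection by fluorescence polarization. Read-out basis: percent inhibition of GAP-stimulated GDP formation, scaled between DMSO and no-Arfgap1 medians.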
# PAFAH2 inh = PAFAH2 (human) inhibition. recombinant PAFAH2, FP-rhodamine activity probe, fluorescence polarization. inhibition, % at 3.39 µM. AID 492956. Q99487. 0.99% of 340,000 active;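 active means inhibition above the mean over all tested compounds plus 3 SD, cut at about 30% in these data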;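 further: inhibitors block probe labeling of enzyme so polarization drops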
# ASAP1 GAP inh = inhibitors of human ASAP1 ArfGAP activity. AID 624377. ASAP1-stimulated ARF1 GTP hydrolysis, GDP FP detection. 0.19% of 360,000 active. inhibition, % at 16.5 µM. Q9ULH1; in the data active means inhibition above about 25%
# Numbers stand for hits; 0 = inactive; - = no result given.
SMILES,PAFAH1B2 inh,PAFAH1B3 inh,pPAFAH inh,ARFGAP1 inh,PAFAH2 inh,ASAP1 GAP inh
CC(C)(C)c1ccc(OCC(=O)N(Cc2cccs2)C2CCS(=O)(=O)C2)cc1 (stereo not drawn),29,0,0,0,0,0
CCN(c1ccccc1)S(=O)(=O)c1cc(C(=O)O)ccc1C,52.7,0,0,0,0,0
C[C@@H]1COC(=O)[C@H](Cc2ccc(F)cc2)C/C=C\C[C@@H](CC(=O)N[C@H](CO)Cc2ccccc2)C(=O)N1,26.9,0,0,0,0,0
N/C(=N\OC(=O)CCC1CCCC1)c1ccccc1,0,0,0,0,0,0
O=C(N/C=C/c1ccco1)OCc1ccccc1,0,0,26.1,0,0,0
N#C/C(=C\c1ccc(-c2ccccc2[N+](=O)[O-])o1)C(=O)Nc1nc(-c2cccs2)cs1,0,0,29.7,0,0,0
O=C(Cc1cccs1)N=Nc1c(O)[nH]c2ccc(Br)cc12,0,0,0,0,0,0
O=C(C(=O)N1CCC(CNC(=O)c2sc3ccccc3c2Cl)CC1)c1cccs1,-,-,-,0,-,0
COc1ccc(CCN(C)C(=O)c2cccc(S(=O)(=O)NCc3ccccc3)c2)cc1OC,0,0,0,0,0,0
Nc1ccc(C(=O)N/N=C\c2ccc(OC(=O)c3ccccc3Cl)cc2)cc1,0,0,0,0,0,0
CC1CCN(S(=O)(=O)c2cccc(C(N)=O)c2)CC1,25.9,0,0,0,0,0
CC(=O)Nc1ccc(S(=O)(=O)NCCC(=O)Nc2ccc(C)c(Cl)c2)cc1,0,0,0,0,0,0
O=C(COc1ccccc1)NCCSCc1ccc(Cl)cc1,0,0,0,0,0,0
O=C(Nc1ccc(C(=O)N2CCCC2)cc1)c1cc(F)c(F)cc1Cl,-,-,-,0,-,0
C=CCCC(=O)Nc1nc(C)c(-c2csc(Nc3cc(OC)ccc3OC)n2)s1,0,0,33.6,0,0,0
Nc1c(/C=C2/C=CC(=O)C(O)=C2)c(=O)nc2sc(CC(=O)N3CCCCC3)nn12,54,0,32,0,35,0
COc1ccc(-c2cscc2N)cc1,-,-,-,0,-,0
COc1ccc(Nc2nc3ccccc3nc2NS(=O)(=O)c2ccc(NC(C)=O)cc2)cc1,0,0,26.7,0,0,0
COc1cc(/C=N/Nc2ccc(S(N)(=O)=O)cc2[N+](=O)[O-])cc(OC)c1O,0,0,0,0,0,0
CC(C)=CCC/C(C)=C/CNC(=O)C[C@H]1C[C@H](C(=O)N(C(C)C)C(C)C)[C@@]2(C)c3[nH]c4ccc(Cl)cc4c3CCN2C1=O,0,0,0,0,0,0
COCCN1Cc2cc(C(=O)OC)c3c(c2C1=O)c1cc(OC)ccc1n3S(C)(=O)=O,-,-,-,0,-,0
CCCCN(CCCNC(=O)C1CCN(S(=O)(=O)N2CCOCC2)CC1)c1ccccc1,0,0,28.2,0,0,0
COC(=O)c1ccccc1S(=O)(=O)N1CCC(C(=O)OC(C)C(=O)N(C)Cc2ccccc2)CC1 (stereo not drawn),0,0,-,0,0,0
COc1cc(NC(=O)CNC(c2ccccc2)c2ccccc2)cc(OC)c1OC,0,0,0,0,0,0
COC(=O)c1ccccc1NC(=O)CN1CCC(C(=O)c2ccc3c(c2)OCCO3)CC1,0,0,32.6,0,0,0
Cc1nc(C)c(C(=O)OCC(=O)Nc2ccccc2)s1,0,0,26.2,0,95.0,0
O=C(COC(=O)c1ccc([N+](=O)[O-])s1)Nc1ccc(F)cc1,0,34.2,0,0,52.1,0
CCCN1CCCCC(NC(=O)c2ccc(F)c(F)c2)C1=O (stereo not drawn),-,-,-,0,-,0
Cn1cc([N+](=O)[O-])c(C(=O)Nc2ccn(C34CC5CC(CC(C5)C3)C4)n2)n1,25.3,0,0,0,0,0
COC(=O)C1=C(C)N(C)C(=NCc2ccc3c(c2)OCO3)NC1c1ccc(C(F)(F)F)cc1 (stereo not drawn),-,-,-,0,-,0
